Experimental data taken from ChEMBL document CHEMBL1126811, “Fluorinated and iodinated dopamine agents: D2 imaging agents for PET and SPECT” (J Med Chem, 1993).

Legend:
Rattus norvegicus [1] = test: Biodistribution of radioligand [125I]FIDA1 in muscle of rat after 60 minutes after an intravenous injection is given (average of 3 rats); assay type: ADME, organism-based, Muscle tissue; settings: in vivo, 1 h
Outline: (§1)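 Male Sprague–Dawley rats (225–300 g) were given 0.2 mL saline containing the radioiodinated ligand (8–10 μCi) into the femoral vein under ether anesthesia. They were killed at set times by cardiac excision. Organs were weighed and γ-counted against diluted aliquots of the injected dose and expressed as % dose/organ. Blood and muscle were taken as 7% and 40% of body weight. Three rats were used per point.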

Rattus norvegicus [2] = test: Biodistribution of radioligand [125I]FIDA1 in thyroid of rat after 60 minutes after an intravenous injection is given (average of 3 rats); assay type: ADME, organism-based, Thyroid gland; settings: in vivo, 1 h; outline: as §1
Rattus norvegicus [3] = test: Biodistribution of radioligand [125I]FIDA1 in blood of rat after 60 minutes after an intravenous injection is given (average of 3 rats); assay type: ADME, organism-based; settings: in vivo, 1 h; outline: as §1
Rattus norvegicus [4] = test: Biodistribution of radioligand [125I]FIDA1 in lung of rat after 2 minutes after an intravenous injection is given (average of 3 rats); assay type: ADME, organism-based; settings: in vivo; outline: as §1
Rattus norvegicus [5] = test: Biodistribution of radioligand [125I]FIDA1 in kidney of rat after 120 minutes after an intravenous injection is given (average of 3 rats); assay type: ADME, organism-based; settings: in vivo, 2 h; outline: as §1
Rattus norvegicus [6] = test: Biodistribution of radioligand [125I]FIDA1 in heart of rat after 2 minutes after an intravenous injection is given (average of 3 rats); assay type: ADME, organism-based; settings: in vivo; outline: as §1
Rattus norvegicus [7] = test: Biodistribution of radioligand [125I]FIDA1 in brain of rat after 2 minutes after an intravenous injection is given (average of 3 rats); assay type: ADME, organism-based; settings: in vivo; outline: as §1
Rattus norvegicus [8] = test: Biodistribution of radioligand [125I]FIDA1 in spleen of rat after 2 minutes after an intravenous injection is given (average of 3 rats); assay type: ADME, organism-based; settings: in vivo; outline: as §1
Rattus norvegicus [9] = test: Biodistribution of radioligand [125I]FIDA1 in brain of rat after 120 minutes after an intravenous injection is given (average of 3 rats); assay type: ADME, organism-based; settings: in vivo, 2 h; outline: as §1
Rattus norvegicus [10] = test: Biodistribution of radioligand [125I]FIDA1 in kidney of rat after 60 minutes after an intravenous injection is given (average of 3 rats); assay type: ADME, organism-based; settings: in vivo, 1 h; outline: as §1
Rattus norvegicus [11] = test: Uptake of radioligand [125I]-FIDA1 by cortex in rat after 120 minutes after an intravenous injection is given (average of 3 rats); assay type: ADME, organism-based; settings: in vivo, 2 h
Outline: (§2)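 Male Sprague–Dawley rats (225–300 g) under ether anesthesia received radioiodinated tracer (8–10 μCi in 0.2 mL saline) into the femoral vein. They were killed by cardiac excision at set times. Cortex, striatum, hippocampus and cerebellum were dissected, weighed and gamma-counted. Results are % dose/gram against diluted injected dose.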

Rattus norvegicus [12] = test: Biodistribution of radioligand [125I]FIDA1 in spleen of rat after 60 minutes after an intravenous injection is given (average of 3 rats); assay type: ADME, organism-based; settings: in vivo, 1 h; outline: as §1
Rattus norvegicus [13] = test: Biodistribution of radioligand [125I]FIDA1 in skin of rat after 60 minutes after an intravenous injection is given (average of 3 rats); assay type: ADME, organism-based, Zone of skin; settings: in vivo, 1 h; outline: as §1
Rattus norvegicus [14] = test: Biodistribution of radioligand [125I]FIDA1 in heart of rat after 60 minutes after an intravenous injection is given (average of 3 rats); assay type: ADME, organism-based; settings: in vivo, 1 h; outline: as §1
Rattus norvegicus [15] = species: Rattus norvegicus; test: Dissociation constant was determined; assay type: ADME, organism-based
Outline: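 Rat striatal membrane homogenate (40–60 μg protein) incubated with 125I-labeled ligand ± competitors in 0.2 mL assay buffer, 15 min at 37 °C with stirring. Filtered on protamine-pretreated (0.2%) GF/B filters, washed with cold 50 mM Tris-HCl pH 7.4, gamma-counted. Nonspecific binding defined with 10 μM (+)-butaclamol. Scatchard and competition data fitted by iterative nonlinear least squares.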

Rattus norvegicus [16] = test: Biodistribution of radioligand [125I]FIDA1 in brain of rat after 60 minutes after an intravenous injection is given (average of 3 rats); assay type: ADME, organism-based; settings: in vivo, 1 h; outline: as §1
Rattus norvegicus [17] = test: Biodistribution of radioligand [125I]FIDA1 in skin of rat after 2 minutes after an intravenous injection is given (average of 3 rats); assay type: ADME, organism-based, Zone of skin; settings: in vivo; outline: as §1
Rattus norvegicus [18] = test: Biodistribution of radioligand [125I]-FIDA1 in kidney of rat after 2 minutes after an intravenous injection is given (average of 3 rats); assay type: ADME, organism-based; settings: in vivo; outline: as §1
Rattus norvegicus [19] = test: Biodistribution of radioligand [125I]-FIDA1 in liver of rat after 2 minutes after an intravenous injection is given (average of 3 rats); assay type: ADME, organism-based; settings: in vivo; outline: as §1
Rattus norvegicus [20] = test: Uptake of radioligand [125I]FIDA1 by cortex in rat after 60 minutes after an intravenous injection is given (average of 3 rats); assay type: ADME, organism-based; settings: in vivo, 1 h; outline: as §2
Rattus norvegicus [21] = test: Uptake of radioligand [125I]FIDA1 by striatum in rat after 2 minutes after an intravenous injection is given (average of 3 rats); assay type: ADME, organism-based; settings: in vivo; outline: as §2
Rattus norvegicus [22] = test: Biodistribution of radioligand [125I]FIDA1 in blood of rat after 2 minutes after an intravenous injection is given (average of 3 rats); assay type: ADME, organism-based; settings: in vivo; outline: as §1
Rattus norvegicus [23] = test: Biodistribution of radioligand [125I]FIDA1 in skin of rat after 120 minutes after an intravenous injection is given (average of 3 rats); assay type: ADME, organism-based, Zone of skin; settings: in vivo, 2 h; outline: as §1
Rattus norvegicus [24] = test: Uptake of radioligand [125I]FIDA1 by striatum in rat after 60 minutes after an intravenous injection is given (average of 3 rats); assay type: ADME, organism-based; settings: in vivo, 1 h; outline: as §2
Rattus norvegicus [25] = test: Uptake of radioligand [125I]FIDA1 by striatum in rat after 120 minutes after an intravenous injection is given (average of 3 rats); assay type: ADME, organism-based; settings: in vivo, 2 h; outline: as §2
Rattus norvegicus [26] = test: Uptake of radioligand [125I]FIDA1 by cerebellum in rat after 2 minutes after an intravenous injection is given (average of 3 rats); assay type: ADME, organism-based; settings: in vivo; outline: as §2
Rattus norvegicus [27] = test: Biodistribution of radioligand [125I]FIDA1 in thyroid of rat after 120 minutes after an intravenous injection is given (average of 3 rats); assay type: ADME, organism-based, Thyroid gland; settings: in vivo, 2 h; outline: as §1
Rattus norvegicus [28] = test: Biodistribution of radioligand [125I]FIDA1 in thyroid of rat after 2 minutes after an intravenous injection is given (average of 3 rats); assay type: ADME, organism-based, Thyroid gland; settings: in vivo; outline: as §1
Rattus norvegicus [29] = test: Biodistribution of radioligand [125I]FIDA1 in liver of rat after 120 minutes after an intravenous injection is given (average of 3 rats); assay type: ADME, organism-based; settings: in vivo, 2 h; outline: as §1
Rattus norvegicus [30] = test: Biodistribution of radioligand [125I]FIDA1 in muscle of rat after 2 minutes after an intravenous injection is given (average of 3 rats); assay type: ADME, organism-based, Muscle tissue; settings: in vivo; outline: as §1
Rattus norvegicus [31] = test: Biodistribution of radioligand [125I]FIDA1 in blood of rat after 30 minutes after an intravenous injection is given (average of 3 rats); assay type: ADME, organism-based; settings: in vivo, 0.5 h; outline: as §1
Rattus norvegicus [32] = test: Uptake of radioligand [125I]FIDA1 by cerebellum in rat after 60 minutes after an intravenous injection is given (average of 3 rats); assay type: ADME, organism-based; settings: in vivo, 1 h; outline: as §2
Rattus norvegicus [33] = test: Biodistribution of radioligand [125I]FIDA1 in lung of rat after 120 minutes after an intravenous injection is given (average of 3 rats); assay type: ADME, organism-based; settings: in vivo, 2 h; outline: as §1
Rattus norvegicus [34] = test: Biodistribution of radioligand [125I]FIDA1 in spleen of rat after 120 minutes after an intravenous injection is given (average of 3 rats); assay type: ADME, organism-based; settings: in vivo, 2 h; outline: as §1
Rattus norvegicus [35] = test: Biodistribution of radioligand [125I]FIDA1 in liver of rat after 60 minutes after an intravenous injection is given (average of 3 rats); assay type: ADME, organism-based; settings: in vivo, 1 h; outline: as §1
Rattus norvegicus [36] = test: Biodistribution of radioligand [125I]-FIDA1 in heart of rat after 120 minutes after an intravenous injection is given (average of 3 rats); assay type: ADME, organism-based; settings: in vivo, 2 h; outline: as §1
Rattus norvegicus [37] = test: Biodistribution of radioligand [125I]FIDA1 in lung of rat after 60 minutes after an intravenous injection is given (average of 3 rats); assay type: ADME, organism-based; settings: in vivo, 1 h; outline: as §1

Dose/organ (Rattus norvegicus [1])	Dose/organ (Rattus norvegicus [2])	Dose/organ (Rattus norvegicus [3])	Dose/organ (Rattus norvegicus [4])	Dose/organ (Rattus norvegicus [5])	Dose/organ (Rattus norvegicus [6])	Dose/organ (Rattus norvegicus [7])	Dose/organ (Rattus norvegicus [8])	Dose/organ (Rattus norvegicus [9])	Dose/organ (Rattus norvegicus [10])	Dose/g (Rattus norvegicus [11])	Dose/organ (Rattus norvegicus [12])	Dose/organ (Rattus norvegicus [13])	Dose/organ (Rattus norvegicus [14])	Kd (Rattus norvegicus [15])	Dose/organ (Rattus norvegicus [16])	Dose/organ (Rattus norvegicus [17])	Dose/organ (Rattus norvegicus [18])	Dose/organ (Rattus norvegicus [19])	Dose/g (Rattus norvegicus [20])	SMILES	other results
1.96%	0.04%	0.78%	6.53%	0.11%	0.81%	0.41%	0.7%	0.02%	0.39%	0.0014%	0.05%	1.76%	0.03%	130 pM	0.05%	8.19%	6.18%	20.46%	0.013%	CCN1CCC[C@H]1CNC(=O)c1cc(I)cc(OC)c1OCCF	Dose/g (Rattus norvegicus [21]): 0.3%; Dose/organ (Rattus norvegicus [22]): 3.76%; Dose/organ (Rattus norvegicus [23]): 0.75%; Dose/g (Rattus norvegicus [24]): 0.175%; Dose/g (Rattus norvegicus [25]): 0.095%; Dose/g (Rattus norvegicus [26]): 0.16%; Dose/organ (Rattus norvegicus [27]): 0.03%; Dose/organ (Rattus norvegicus [28]): 0.07%; Dose/organ (Rattus norvegicus [29]): 2.24%; Dose/organ (Rattus norvegicus [30]): 11.83%; Dose/organ (Rattus norvegicus [31]): 1.91%; Dose/g (Rattus norvegicus [32]): 0.006%; Dose/organ (Rattus norvegicus [33]): 0.04%; Dose/organ (Rattus norvegicus [34]): 0.01%; Dose/organ (Rattus norvegicus [35]): 7.08%; Dose/organ (Rattus norvegicus [36]): 0.01%; Dose/organ (Rattus norvegicus [37]): 0.14%
4.21%	0.03%	0.64%	7.82%	0.42%	1.38%	0.98%	1.19%	0.05%	1.38%	0.01%	0.14%	8.56%	0.06%	20 pM	0.1%	6.08%	6.77%	19.41%	0.04%	COc1cc(I)cc(C(=O)NC[C@@H]2CCCN2Cc2ccc(F)cc2)c1OC	Dose/g (Rattus norvegicus [21]): 0.59%; Dose/organ (Rattus norvegicus [22]): 2.08%; Dose/organ (Rattus norvegicus [23]): 5.75%; Dose/g (Rattus norvegicus [24]): 0.37%; Dose/g (Rattus norvegicus [25]): 0.23%; Dose/g (Rattus norvegicus [26]): 0.49%; Dose/organ (Rattus norvegicus [27]): 0.03%; Dose/organ (Rattus norvegicus [28]): 0.07%; Dose/organ (Rattus norvegicus [29]): 5.71%; Dose/organ (Rattus norvegicus [30]): 11.14%; Dose/organ (Rattus norvegicus [31]): 0.87%; Dose/g (Rattus norvegicus [32]): 0.03%; Dose/organ (Rattus norvegicus [33]): 0.15%; Dose/organ (Rattus norvegicus [34]): 0.05%; Dose/organ (Rattus norvegicus [35]): 10.44%; Dose/organ (Rattus norvegicus [36]): 0.03%; Dose/organ (Rattus norvegicus [37]): 0.32%
